Assay results collected from several papers.
Compare with care: the assays were run in different laboratories.
Read-out: cell growth or viability

CN(C)CCn1cnc2ccc(-c3ccc4sc(NC(=O)Nc5ccc(F)cc5)nc4c3)cc2c1=O  IC50 (NCI-H1975; MTT; 72 h): 1.39 µM
O=C(Nc1ccc(-c2ccc3ncn(Cc4ccc5c(c4)OCO5)c(=O)c3c2)cn1)c1ccccc1  IC50 (NCI-H1975; CCK-8; 72 h): > 10 µM
COc1cccc2c1C(=O)c1c(O)c3c(c(O)c1C2=O)C[C@@](O)(C(=O)CO)C[C@@H]3O[C@H]1C[C@H](N)[C@H](O)[C@H](C)O1  IC50 (Pfeiffer; 96 h): 0.0907 µM
CCCn1cnc2ccc(-c3ccc(NC(=O)CNCC)nc3)cc2c1=O  IC50 (NCI-H1975; CCK-8; 72 h): 8.79 µM
CC(C)(C)c1cnc(CSc2cnc(NC(=O)C3CCN(C(=O)CCCCCCCN4Cc5cc6c(cc5C4)C(=O)N(C4CCC(=O)NC4=O)C6=O)CC3)s2)o1 (centres unmarked)  IC50 (A673; MTT): 0.0754 µM
CCCCn1cnc2ccc(-c3ccc(NC(=O)Nc4ccc(C(F)(F)F)cc4)nc3)cc2c1=O  IC50 (NCI-H1975; CCK-8; 72 h): 6.85 µM
O=C(Nc1ccc(F)cc1)Nc1nc2cc(-c3ccc4ncn(CCC5CCCCC5)c(=O)c4c3)ccc2s1  IC50 (NCI-H1975; MTT; 72 h): 5.97 µM
COC[C@H](NC(=O)c1ccn(S(C)(=O)=O)c1)C(=O)Nc1nc(-c2cccc(N3C[C@@H](C)O[C@@H](C)C3)n2)cs1  IC50 (HCC515; ATP luminescence; 7 days): 0.119 µM
c1ccc(Oc2ccc(Nc3c4c(nc5ccccc35)CCC4)cc2)cc1  IC50 (HEK293; resazurin; 72 h): 11.2 µM
O=C(Nc1ccc(F)cc1)Nc1nc2cc(-c3ccc4ncn(CCN5CCOCC5)c(=O)c4c3)ccc2s1  IC50 (NCI-H1975; MTT; 72 h): 4.31 µM
CCCCn1cnc2ccc(-c3ccc(NC(=O)NCCC)nc3)cc2c1=O  IC50 (NCI-H1975; CCK-8; 72 h): 8.75 µM
Nc1cccc2c1C(=O)N(C1CCC(=O)NC1=O)C2=O (centres unmarked)  IC50 (TMD8; CCK-8; 7 days): > 20 µM
Nc1nnc(-c2ccccc2O)cc1N1CC2CCC(C1)N2c1ccnc(F)c1  IC50 (HCC515; ATP luminescence; 7 days): > 1 µM
O=C(NCc1ccccc1)Nc1nc2cc(-c3ccc4ncn(Cc5ccccc5)c(=O)c4c3)ccc2s1  IC50 (NCI-H1975; MTT; 72 h): > 20 µM
COc1ccc(C[C@H](N)C(=O)N[C@H]2[C@@H](O)[C@H](n3cnc4c(N(C)C)ncnc43)O[C@@H]2CO)cc1  IC50 (HEK293; resazurin; 72 h): 0.72 µM
CCCCC(=O)Nc1ccc(-c2ccc3ncn(CCC)c(=O)c3c2)cc1F  IC50 (NCI-H1975; CCK-8; 72 h): 1.68 µM
CCC(=O)Nc1nc2cc(-c3ccc4ncn(Cc5ccccc5)c(=O)c4c3)ccc2s1  IC50 (NCI-H1975; MTT; 72 h): > 20 µM
CCCCn1cnc2ccc(-c3ccc(NC(=O)Nc4ccc(Cl)cc4)nc3)cc2c1=O  IC50 (NCI-H1975; CCK-8; 72 h): 2.55 µM
O=C(Nc1ccc(Cl)cc1)Nc1nc2cc(-c3ccc4ncn(Cc5ccccc5)c(=O)c4c3)ccc2s1  IC50 (NCI-H1975; MTT; 72 h): > 20 µM
Nc1ccn([C@@H]2O[C@H](CO)[C@@H](O)C2(F)F)c(=O)n1  IC50 (HEK293; MTT; 24 h): 24.2 µg/mL
